SMILES strings stand for the structures. Active and inactive are the calls of the source. No cut-off for these calls is given here.

The IC50 is the concentration that gives 50% inhibition.

The first data set concerns T47D. The data set is described as follows: Antiproliferative activity against human T47D cells harboring PI3KCA H1047R mutant after 72 hrs by MTT assay. The class given is functional, cell-based.
Details: not given
Take `CCS(=O)(=O)C(C)(C)c1cc(-c2cnc(N)cc2C(F)(F)F)nc(N2CCOCC2)n1`: the IC50 was found to be 552 nM.
With `CS(=O)(=O)C1(c2cc(-c3cnc(N)cc3C(F)(F)F)nc(N3CCOCC3)n2)CCCC1`, half-maximal inhibition (IC50) was put at 218 nM.
In turn, `C[C@H]1COCCN1c1nc(-c2cnc(N)cc2C(F)(F)F)cc(C2(S(C)(=O)=O)CC2)n1` showed an IC50 of 129 nM.
On the same count and under the same terms, the figure for `CC(C)S(=O)(=O)C(C)(C)c1cc(-c2cnc(N)cc2C(F)(F)F)nc(N2CCOCC2)n1` is 1060 nM; for `CC(C)S(=O)(=O)C1(c2cc(-c3cnc(N)cc3C(F)(F)F)nc(N3CCOCC3)n2)CC1` it is 160 nM.
The same measure, in the same setting: the figure for `C[C@H]1COCCN1c1nc(-c2cnc(N)cc2C(F)(F)F)cc(C2(S(C)(=O)=O)CCC2)n1` is 93 nM.
Take `CS(=O)(=O)Cc1cc(-c2cnc(N)cc2C(F)(F)F)nc(N2CCOCC2)n1`: half-maximal inhibition (IC50) required 1670 nM.
In turn, `CC(C)(c1cc(-c2cnc(N)cc2F)nc(N2CCOCC2)n1)S(C)(=O)=O` showed an IC50 of 123 nM.
On to `Nc1cc(C(F)(F)F)c(-c2cc(C3(S(=O)(=O)c4ccccc4)CC3)nc(N3CCOCC3)n2)cn1`, for which half-maximal inhibition (IC50) required 324 nM.
Same read-out and setting: the figure for `Nc1cc(C(F)(F)F)c(-c2cc(C3(S(=O)(=O)c4ccc(F)cc4)CC3)nc(N3CCOCC3)n2)cn1` is 619 nM.

Test system in another data set: not listed separately
Description: Intrinsic clearance in mouse liver microsomes at […] pretreated up to 45 mins followed by NADPH addition and measured by LC-MS/MS analysis. The class given is ADME, microsome. Particulars: read-out: CLH. Background: Liver microsomes are a subcellular fraction often used to study metabolism.
`CS(=O)(=O)C1(c2cc(-c3cnc(N)cc3C(F)(F)F)nc(N3CCOCC3)n2)CC1`: the CLint scaled stood at 185 mL/min/kg.
In the case of `CC(C)(c1cc(-c2cnc(N)cc2F)nc(N2CCOCC2)n1)S(C)(=O)=O`, the CLint scaled was in the range of 40 to 140 mL/min/kg.

Another data set concerns the target PI3K p110 beta/p85 alpha (Homo sapiens, UniProt P42338). Description: Inhibition of recombinant human full-length N-terminal His6-tagged p110beta/recombinant human full length p85alpha expressed in baculovirus infected Sf21 insect cells using PIP2 as substrate measured after 1 hr by Alexa633 Tracer-based fluorescence polarization assay.
Details: not given
With `C[C@H]1COCCN1c1nc(-c2cnc(N)cc2C(F)(F)F)cc(C2(S(C)(=O)=O)CC2)n1`, the IC50 is 264 nM.

The target in a further data set is PI3-kinase p110-alpha/p85-alpha (Homo sapiens, UniProt P42336). Description: Inhibition of recombinant human full length N-terminal His-tagged p110alpha/p85alpha expressed in baculovirus expression system using PIP2 as substrate measured after 1 hr by Alexa633 Tracer-based fluorescence polarization assay.
PI3-kinase p110-alpha/p85-alpha, sequence (P27986 whole entry): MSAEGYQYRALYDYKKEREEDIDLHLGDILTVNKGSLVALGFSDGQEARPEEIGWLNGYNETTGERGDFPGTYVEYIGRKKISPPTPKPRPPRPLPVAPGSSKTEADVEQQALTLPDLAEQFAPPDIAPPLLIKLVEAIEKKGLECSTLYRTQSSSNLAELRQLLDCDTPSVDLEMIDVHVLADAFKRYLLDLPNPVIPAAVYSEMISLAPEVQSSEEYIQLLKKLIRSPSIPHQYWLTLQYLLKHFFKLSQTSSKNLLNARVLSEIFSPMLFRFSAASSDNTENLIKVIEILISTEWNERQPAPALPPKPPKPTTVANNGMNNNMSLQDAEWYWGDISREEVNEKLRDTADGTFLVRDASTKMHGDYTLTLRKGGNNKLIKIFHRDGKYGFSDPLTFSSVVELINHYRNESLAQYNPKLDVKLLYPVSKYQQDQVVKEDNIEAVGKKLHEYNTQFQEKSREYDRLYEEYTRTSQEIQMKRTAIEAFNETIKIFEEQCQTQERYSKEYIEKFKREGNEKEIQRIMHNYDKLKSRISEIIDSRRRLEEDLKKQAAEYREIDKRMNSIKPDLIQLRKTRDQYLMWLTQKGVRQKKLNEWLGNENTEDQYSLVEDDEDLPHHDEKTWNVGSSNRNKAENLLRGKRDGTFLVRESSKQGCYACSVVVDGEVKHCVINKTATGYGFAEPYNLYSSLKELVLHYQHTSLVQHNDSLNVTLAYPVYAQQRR
PI3-kinase p110-alpha/p85-alpha, sequence (P42336 whole entry): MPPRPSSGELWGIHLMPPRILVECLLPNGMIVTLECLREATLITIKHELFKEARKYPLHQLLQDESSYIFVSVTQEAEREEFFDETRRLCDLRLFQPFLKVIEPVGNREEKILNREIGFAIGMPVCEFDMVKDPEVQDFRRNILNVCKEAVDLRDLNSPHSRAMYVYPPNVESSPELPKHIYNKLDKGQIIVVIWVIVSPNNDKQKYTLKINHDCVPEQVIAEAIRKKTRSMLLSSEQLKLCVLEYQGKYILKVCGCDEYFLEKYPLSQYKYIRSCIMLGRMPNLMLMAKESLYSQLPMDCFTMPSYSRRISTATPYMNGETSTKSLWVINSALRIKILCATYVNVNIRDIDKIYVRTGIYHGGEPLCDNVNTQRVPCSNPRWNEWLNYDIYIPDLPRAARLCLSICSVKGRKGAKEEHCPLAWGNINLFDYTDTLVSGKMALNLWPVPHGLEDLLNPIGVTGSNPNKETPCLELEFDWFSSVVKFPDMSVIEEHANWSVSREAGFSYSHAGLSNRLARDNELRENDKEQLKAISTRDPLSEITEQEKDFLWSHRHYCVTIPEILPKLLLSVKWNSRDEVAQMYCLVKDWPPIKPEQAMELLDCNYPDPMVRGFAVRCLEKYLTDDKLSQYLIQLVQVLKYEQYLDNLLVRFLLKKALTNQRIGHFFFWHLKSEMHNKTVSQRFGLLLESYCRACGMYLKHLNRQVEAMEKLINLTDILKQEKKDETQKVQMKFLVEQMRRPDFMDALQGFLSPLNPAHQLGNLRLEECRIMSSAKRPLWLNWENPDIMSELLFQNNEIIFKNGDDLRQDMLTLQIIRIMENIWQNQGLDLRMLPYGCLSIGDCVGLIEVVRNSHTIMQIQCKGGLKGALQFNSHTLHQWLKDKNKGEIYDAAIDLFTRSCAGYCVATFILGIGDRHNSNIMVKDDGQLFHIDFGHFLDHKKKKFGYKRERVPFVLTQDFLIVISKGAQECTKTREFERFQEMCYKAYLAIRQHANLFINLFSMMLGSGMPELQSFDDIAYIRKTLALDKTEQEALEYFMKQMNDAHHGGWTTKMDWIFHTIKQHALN
Details: not given
In short, it runs like this: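 PI3Kα enzyme inhibition; IC50 is the mean of duplicate measurements.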
As to `CC(C)C(c1cc(-c2cnc(N)cc2C(F)(F)F)nc(N2CCOCC2)n1)S(C)(=O)=O` (configuration not stated), the IC50 was found to be 218 nM.
As to `CS(=O)(=O)C1(c2cc(-c3cnc(N)cc3C(F)(F)F)nc(N3CCOCC3)n2)CCCCC1`, the IC50 is 321 nM.
For the molecule `C[C@@H]1COCCN1c1nc(-c2cnc(N)cc2C(F)(F)F)cc(C2(S(C)(=O)=O)CC2)n1`, the IC50 worked out at 223 nM.
On to `CCS(=O)(=O)C(C)(C)c1cc(-c2cnc(N)cc2C(F)(F)F)nc(N2CCOCC2)n1`, for which the IC50 turned out to be 40 nM.
In the case of `C[C@H]1COCCN1c1nc(-c2cnc(N)cc2C(F)(F)F)cc(C2(S(C)(=O)=O)CC2)n1`, the IC50 was in the range of 9 to 16 nM.
Turning to `CC(C)S(=O)(=O)C(C)(C)c1cc(-c2cnc(N)cc2C(F)(F)F)nc(N2CCOCC2)n1`, the IC50 amounted to 65 nM.
On the same count and under the same terms, to `CC(C)S(=O)(=O)C1(c2cc(-c3cnc(N)cc3C(F)(F)F)nc(N3CCOCC3)n2)CC1` belongs 58 nM; to `C[C@H]1COCCN1c1nc(-c2cnc(N)cc2C(F)(F)F)cc(C2(S(C)(=O)=O)CCC2)n1`, 6 nM.
For the molecule `CC(C)(c1cc(-c2cnc(N)cc2F)nc(N2CCOCC2)n1)S(C)(=O)=O`, the IC50 worked out at 66 nM.
With `Nc1cc(C(F)(F)F)c(-c2cc(C3(S(=O)(=O)c4ccc(F)cc4)CC3)nc(N3CCOCC3)n2)cn1`, the IC50 turned out to be 57 nM.

The target of another data set is Serine/threonine-protein kinase ATR (Homo sapiens) (UniProt Q13535). Description: Inhibition of ATR in human HT-29 cells assessed as reduction in camptothecin-induced Chk1 phosphorylation at Ser345 residue up to 10 uM pretreated for 1 hr followed by camptothecin addition. Type of data set: cell-based.
Serine/threonine-protein kinase ATR (Homo sapiens), sequence (Q13535 whole entry, looked up): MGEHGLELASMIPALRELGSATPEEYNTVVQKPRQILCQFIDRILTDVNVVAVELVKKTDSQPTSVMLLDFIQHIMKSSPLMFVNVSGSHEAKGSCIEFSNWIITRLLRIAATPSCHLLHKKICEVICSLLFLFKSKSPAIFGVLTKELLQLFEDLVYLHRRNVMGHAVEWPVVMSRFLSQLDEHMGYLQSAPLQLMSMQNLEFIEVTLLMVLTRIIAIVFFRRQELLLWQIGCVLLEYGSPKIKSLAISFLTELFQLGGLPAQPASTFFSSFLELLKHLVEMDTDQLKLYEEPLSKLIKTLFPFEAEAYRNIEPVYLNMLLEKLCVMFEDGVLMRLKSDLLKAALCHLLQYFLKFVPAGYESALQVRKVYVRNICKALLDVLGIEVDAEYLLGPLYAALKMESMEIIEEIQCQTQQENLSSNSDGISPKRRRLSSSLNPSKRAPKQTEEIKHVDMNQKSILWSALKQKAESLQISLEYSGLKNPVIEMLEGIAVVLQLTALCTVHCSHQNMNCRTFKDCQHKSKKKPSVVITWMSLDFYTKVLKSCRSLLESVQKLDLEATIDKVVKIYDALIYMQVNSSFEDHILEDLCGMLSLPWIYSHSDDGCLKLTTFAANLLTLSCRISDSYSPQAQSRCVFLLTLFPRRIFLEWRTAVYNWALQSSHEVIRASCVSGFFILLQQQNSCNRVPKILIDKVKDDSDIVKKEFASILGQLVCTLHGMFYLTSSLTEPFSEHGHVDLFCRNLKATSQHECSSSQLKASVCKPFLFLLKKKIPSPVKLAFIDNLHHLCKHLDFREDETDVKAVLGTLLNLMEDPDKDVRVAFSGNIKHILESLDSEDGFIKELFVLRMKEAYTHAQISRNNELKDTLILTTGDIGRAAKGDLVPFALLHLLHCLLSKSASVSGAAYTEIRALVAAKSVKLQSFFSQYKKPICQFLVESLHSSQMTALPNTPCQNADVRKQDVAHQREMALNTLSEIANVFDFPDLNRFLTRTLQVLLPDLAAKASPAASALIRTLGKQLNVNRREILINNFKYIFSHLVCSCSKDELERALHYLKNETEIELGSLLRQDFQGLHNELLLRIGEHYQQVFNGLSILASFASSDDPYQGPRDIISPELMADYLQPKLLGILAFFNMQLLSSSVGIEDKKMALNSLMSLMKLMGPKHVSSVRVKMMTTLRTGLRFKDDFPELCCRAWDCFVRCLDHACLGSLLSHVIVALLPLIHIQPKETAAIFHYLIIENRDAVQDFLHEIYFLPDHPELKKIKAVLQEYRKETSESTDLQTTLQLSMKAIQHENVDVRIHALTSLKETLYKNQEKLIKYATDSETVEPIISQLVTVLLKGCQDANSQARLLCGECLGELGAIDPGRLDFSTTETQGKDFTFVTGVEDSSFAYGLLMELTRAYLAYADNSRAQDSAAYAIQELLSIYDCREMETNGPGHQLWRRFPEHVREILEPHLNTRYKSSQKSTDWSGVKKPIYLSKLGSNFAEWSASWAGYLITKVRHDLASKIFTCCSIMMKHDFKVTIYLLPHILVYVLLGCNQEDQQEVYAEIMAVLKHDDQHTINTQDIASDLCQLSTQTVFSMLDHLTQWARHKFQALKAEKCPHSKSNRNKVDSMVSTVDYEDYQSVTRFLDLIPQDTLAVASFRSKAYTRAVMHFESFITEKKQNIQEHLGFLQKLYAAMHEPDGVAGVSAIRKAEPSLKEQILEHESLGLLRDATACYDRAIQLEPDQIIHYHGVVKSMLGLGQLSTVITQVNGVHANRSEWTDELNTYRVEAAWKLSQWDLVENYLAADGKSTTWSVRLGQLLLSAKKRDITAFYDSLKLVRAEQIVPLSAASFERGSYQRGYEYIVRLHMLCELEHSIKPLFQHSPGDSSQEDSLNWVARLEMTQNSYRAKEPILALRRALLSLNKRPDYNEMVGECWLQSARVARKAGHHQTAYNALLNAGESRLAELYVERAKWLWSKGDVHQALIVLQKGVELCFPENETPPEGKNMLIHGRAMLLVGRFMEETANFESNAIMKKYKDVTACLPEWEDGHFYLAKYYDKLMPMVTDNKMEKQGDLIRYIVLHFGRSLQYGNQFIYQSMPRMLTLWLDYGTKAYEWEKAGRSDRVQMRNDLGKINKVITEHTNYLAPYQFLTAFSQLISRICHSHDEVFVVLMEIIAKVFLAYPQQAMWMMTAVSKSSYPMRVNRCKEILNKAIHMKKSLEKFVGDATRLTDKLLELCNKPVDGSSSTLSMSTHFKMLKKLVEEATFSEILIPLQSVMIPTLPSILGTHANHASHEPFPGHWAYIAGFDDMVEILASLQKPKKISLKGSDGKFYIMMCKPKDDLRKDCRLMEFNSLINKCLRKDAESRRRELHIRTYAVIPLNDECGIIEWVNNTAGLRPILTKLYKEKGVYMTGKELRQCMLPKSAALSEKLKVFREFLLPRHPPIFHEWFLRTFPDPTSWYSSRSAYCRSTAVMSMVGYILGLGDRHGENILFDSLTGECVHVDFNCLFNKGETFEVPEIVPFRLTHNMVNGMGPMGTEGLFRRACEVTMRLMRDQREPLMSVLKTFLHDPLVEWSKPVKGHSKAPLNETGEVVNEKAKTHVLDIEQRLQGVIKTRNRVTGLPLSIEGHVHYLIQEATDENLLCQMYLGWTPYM
Details: not given
In short, it runs like this:
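HT-29 cells were pretreated with compound for 1 h, then exposed to camptothecin to induce DNA damage. ATR activity was read as phosphorylation of its substrate Chk1, with total Chk1 and β-actin as internal controls. […] served as reference inhibitor.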
On to `CS(=O)(=O)C1(c2cc(-c3cnc(N)cc3C(F)(F)F)nc(N3CCOCC3)n2)CC1`, for which the inhibition result was “inactive”.
With `C[C@H]1COCCN1c1nc(-c2cnc(N)cc2C(F)(F)F)cc(C2(S(C)(=O)=O)CC2)n1`, the inhibition result is “inactive”.
`CS(=O)(=O)Cc1cc(-c2cnc(N)cc2C(F)(F)F)nc(N2CCOCC2)n1`: the inhibition entry is “inactive”.

The subject of a further data set is MCF7. Description: Antiproliferative activity against human MCF7 cells harboring PIK3CA E545K mutant after 72 hrs by MTT assay. Particulars: MCF7, 72 h. The class given is functional, cell-based. (Tetrazolium dyes change colour on reduction, which living cells bring about.)
On to `CCS(=O)(=O)C(C)(C)c1cc(-c2cnc(N)cc2C(F)(F)F)nc(N2CCOCC2)n1`, for which half-maximal inhibition (IC50) required 512 nM.
Molecule `CS(=O)(=O)C1(c2cc(-c3cnc(N)cc3C(F)(F)F)nc(N3CCOCC3)n2)CCCC1` showed a half-maximal inhibitory concentration (IC50) of 340 nM.
`C[C@H]1COCCN1c1nc(-c2cnc(N)cc2C(F)(F)F)cc(C2(S(C)(=O)=O)CC2)n1` yielded an IC50 of 112 nM.
`CC(C)S(=O)(=O)C(C)(C)c1cc(-c2cnc(N)cc2C(F)(F)F)nc(N2CCOCC2)n1` yielded an IC50 of 599 nM.
Same read-out and setting: to `CC(C)S(=O)(=O)C1(c2cc(-c3cnc(N)cc3C(F)(F)F)nc(N3CCOCC3)n2)CC1` belongs 437 nM.
On the same count and under the same terms, the figure for `C[C@H]1COCCN1c1nc(-c2cnc(N)cc2C(F)(F)F)cc(C2(S(C)(=O)=O)CCC2)n1` is 78 nM; for `CS(=O)(=O)Cc1cc(-c2cnc(N)cc2C(F)(F)F)nc(N2CCOCC2)n1` it is 1510 nM; for `CC(C)(c1cc(-c2cnc(N)cc2F)nc(N2CCOCC2)n1)S(C)(=O)=O` it is 104 nM.
With `Nc1cc(C(F)(F)F)c(-c2cc(C3(S(=O)(=O)c4ccccc4)CC3)nc(N3CCOCC3)n2)cn1`, the IC50 stood at 513 nM.
The same measure, in the same setting: the figure for `Nc1cc(C(F)(F)F)c(-c2cc(C3(S(=O)(=O)c4ccc(F)cc4)CC3)nc(N3CCOCC3)n2)cn1` is 572 nM.

A further data set concerns the target Serine/threonine-protein kinase mTOR (Homo sapiens, UniProt P42345). Description: Inhibition of recombinant human GST-tagged mTOR catalytic domain (1360 to 2549 residues) expressed in baculovirus expression system using GFP-4EBP1 as substrate measured after 1 hr by Lathascreen method.
Details: not given
As for `CS(=O)(=O)C1(c2cc(-c3cnc(N)cc3C(F)(F)F)nc(N3CCOCC3)n2)CC1`, the IC50 came to 1680 nM.
In the case of `C[C@H]1COCCN1c1nc(-c2cnc(N)cc2C(F)(F)F)cc(C2(S(C)(=O)=O)CC2)n1`, the IC50 turned out to be 2120 nM.
For the molecule `CS(=O)(=O)Cc1cc(-c2cnc(N)cc2C(F)(F)F)nc(N2CCOCC2)n1`, the IC50 turned out to be 14000 nM.

The next data set addresses PI3-kinase p110-delta/p85-alpha (Homo sapiens, UniProt O00329). The data set is described as follows: Inhibition of recombinant human full-length N-terminal His6-tagged p110delta/recombinant human full length p85alpha expressed in baculovirus infected Sf21 insect cells using PIP2 as substrate measured after 1 hr by Alexa633 Tracer-based fluorescence polarization assay.
Details: not given
As for `C[C@H]1COCCN1c1nc(-c2cnc(N)cc2C(F)(F)F)cc(C2(S(C)(=O)=O)CC2)n1`, the IC50 stood at 197 nM.

Test system in a further data set: not listed separately
Description: Intrinsic clearance in human liver microsomes at […] pretreated up to 45 mins followed by NADPH addition and measured by LC-MS/MS analysis. The class given is ADME, microsome. Particulars: read-out: CLH.
`CS(=O)(=O)C1(c2cc(-c3cnc(N)cc3C(F)(F)F)nc(N3CCOCC3)n2)CC1`: the CLint scaled was found to be 9.86 mL/min/kg.
For `CC(C)(c1cc(-c2cnc(N)cc2F)nc(N2CCOCC2)n1)S(C)(=O)=O`, the CLint scaled lay in the range of 5 to 16 mL/min/kg.

Test system in the next data set: not listed separately
Description: Inhibition of PI3K in human PC3 cells assessed as reduction in AKT phosphorylation at Ser473 measured after 2 hrs by fluorescence assay. Particulars: PC-3, 2 h. Type of data set: cell-based.
As for `CCS(=O)(=O)C(C)(C)c1cc(-c2cnc(N)cc2C(F)(F)F)nc(N2CCOCC2)n1`, the IC50 was determined as 947 nM.
On the same count and under the same terms, the figure for `CS(=O)(=O)C1(c2cc(-c3cnc(N)cc3C(F)(F)F)nc(N3CCOCC3)n2)CCCC1` is 384 nM; for `C[C@H]1COCCN1c1nc(-c2cnc(N)cc2C(F)(F)F)cc(C2(S(C)(=O)=O)CC2)n1` it is 546 nM.
As to `CC(C)S(=O)(=O)C(C)(C)c1cc(-c2cnc(N)cc2C(F)(F)F)nc(N2CCOCC2)n1`, the IC50 turned out to be 1180 nM.
With `CC(C)S(=O)(=O)C1(c2cc(-c3cnc(N)cc3C(F)(F)F)nc(N3CCOCC3)n2)CC1`, the IC50 came out at 430 nM.
As for `C[C@H]1COCCN1c1nc(-c2cnc(N)cc2C(F)(F)F)cc(C2(S(C)(=O)=O)CCC2)n1`, the IC50 stood at 184 nM.
For `CS(=O)(=O)Cc1cc(-c2cnc(N)cc2C(F)(F)F)nc(N2CCOCC2)n1`, the IC50 was 3010 nM.
With `CC(C)(c1cc(-c2cnc(N)cc2F)nc(N2CCOCC2)n1)S(C)(=O)=O`, the IC50 was 215 nM.
For the molecule `Nc1cc(C(F)(F)F)c(-c2cc(C3(S(=O)(=O)c4ccccc4)CC3)nc(N3CCOCC3)n2)cn1`, the IC50 was found to be 668 nM.
Same read-out and setting: to `Nc1cc(C(F)(F)F)c(-c2cc(C3(S(=O)(=O)c4ccc(F)cc4)CC3)nc(N3CCOCC3)n2)cn1` belongs 1280 nM.

Values taken from ChEMBL document CHEMBL4196123, “Discovery of an Orally Bioavailable Dual PI3K/mTOR Inhibitor Based on Sulfonyl-Substituted Morpholinopyrimidines” (ACS Med Chem Lett, 2018).
